One may read the IC50 as the point on the concentration scale where inhibition reaches its midpoint. A low value points to greater potency in that assay.

The nature of test [1]: Antiproliferative activity against human HuH7 cells after 48 to 72 hrs by MTT assay. Type of test: functional, cell-based. To be noted: Huh-7. The procedure, abridged: (§1)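 MTT assay read 48 and 72 h after compound addition. Cell lines grown in DMEM with 10% heat-inactivated FCS, 2 mM L-glutamine, 1 mM sodium pyruvate; GBM stem cells grown as nonadherent neurospheres. IC50 by Hill equation fit; ≥3 independent experiments, each point repeated six times.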
(In general: Tetrazolium dyes change colour on reduction, which living cells bring about.)

Another test has as its system SNB-75. Description: Antiproliferative activity against human SNB75 cells after 48 to 72 hrs by MTT assay. The format is functional, cell-based. The procedure, abridged: as §1
For another test, the system named is MDA-MB-231. Description: Antiproliferative activity against human MDA-MB-231 cells after 48 to 72 hrs by MTT assay. The format is functional, cell-based. The method in brief: as §1
The nature of test [2]: Antiproliferative activity against mouse B16F10 cells after 48 to 72 hrs by MTT assay. The format is functional, cell-based. As to conditions: B16-F10. The method in brief:
as §1

The nature of test [3]: Antiproliferative activity against human Caco2 cells after 48 to 72 hrs by MTT assay. Type of test: functional, cell-based. As to conditions: Caco-2. The procedure, abridged: as §1
The next test deals with DU-145. Description: Antiproliferative activity against human DU145 cells after 48 to 72 hrs by MTT assay. The format is functional, cell-based. The procedure, abridged: as §1
The next test relates to C6. Description: Antiproliferative activity against rat C6 cells after 48 to 72 hrs by MTT assay. Type of test: functional, cell-based. The method in brief:
as §1

Test [4] is described as follows: Antiproliferative activity against human Gli7 cells after 48 to 72 hrs by MTT assay. Type of test: functional, cell-based. The procedure, abridged:
as §1

The test system of the next test is MDA-MB-435. Description: Antiproliferative activity against human MDA-MB-435 cells after 48 to 72 hrs by MTT assay. Type of test: functional, cell-based. The procedure, abridged:
as §1

The subject of another test is A-431. Nature of the test: Antiproliferative activity against human A431 cells after 48 to 72 hrs by MTT assay. Type of test: functional, cell-based. The procedure, abridged: as §1
Test [5] in a line: Antiproliferative activity against human Gli4F11 cells after 48 to 72 hrs by MTT assay.

`CC1(C)O[C@H]2[C@@H]([C@H]3COC(C)(C)O3)O[P@](=O)(c3ccccc3)[C@@H](OS(C)(=O)=O)[C@H]2O1`: the IC50 in test [1] was 24 µM; in the test on SNB-75, 6.28 µM; in the test on MDA-MB-231 it was 3.45 µM; in [2], 2.08 µM; in test [3], above 100 µM; in the test with DU-145, above 100 µM. Besides, the half-maximal inhibitory concentration (IC50) in the test with C6 was found to be 1.11 µM; in test [4] it was 2710 nM; with MDA-MB-435 it was 1.96 µM; in the test with A-431, 4850 nM; in test [5], 6.81 µM.

Take `CC1(C)O[C@@H]2[C@H](O1)[C@@H](O)[P@@](=O)(c1ccccc1)O[C@@H]2[C@H]1COC(C)(C)O1`: the IC50 was above 100 µM in test [1]; 16.1 µM in the test on SNB-75; 5.6 µM with MDA-MB-231; 10.4 µM in test [2]; above 100 µM in test [3]; above 100 µM in the test with DU-145. In addition, the IC50 in the test on C6 was above 100 µM; in test [4], 5810 nM; with MDA-MB-435, 11.6 µM; in the test on A-431, 770 nM; in test [5], 11.4 µM.

Regarding `CC1(C)O[C@H]2[C@@H]([C@H]3COC(C)(C)O3)O[P@@](=O)(c3ccccc3)[C@@H](O)[C@H]2O1`, the half-inhibitory concentration (IC50) was above 100 µM in [1]; 13.4 µM in the test with SNB-75; 6.08 µM with MDA-MB-231; 10.2 µM in [2]; above 100 µM in test [3]; above 100 µM with DU-145. Also, the half-maximal inhibitory concentration (IC50) is above 100 µM with C6; 3720 nM in test [4]; 11 µM in the test with MDA-MB-435; 980 nM in the test on A-431; 8.56 µM in test [5].

For `CC1(C)O[C@@H]2[C@H](O1)[C@@H](NCc1ccccc1)[P@](=O)(c1ccccc1)O[C@@H]2[C@H]1COC(C)(C)O1`, the 50% inhibitory concentration (IC50) is 23.8 µM in test [1]; 5.16 µM in the test with SNB-75; 4.17 µM with MDA-MB-231; 2.05 µM in test [2]; above 100 µM in test [3]; above 100 µM with DU-145. Besides, the IC50 in the test with C6 amounted to 14.8 µM; in [4], 4620 nM; with MDA-MB-435, 3.99 µM; in the test on A-431, 4700 nM; in test [5] it was 2.79 µM.

As for `CC1(C)O[C@H]2[C@@H]([C@H]3COC(C)(C)O3)O[P@](=O)(c3ccccc3)[C@@H](Oc3ccc([N+](=O)[O-])cc3)[C@H]2O1`, the IC50 is above 100 µM in test [1]; 3.11 µM in the test with SNB-75; above 100 µM in the test with MDA-MB-231; above 100 µM in test [2]; above 100 µM in test [3]; above 100 µM in the test with DU-145. In addition, the half-maximal inhibitory concentration (IC50) with C6 was 31.4 µM; in test [4], 2070 nM; in the test on MDA-MB-435, above 100 µM; in the test with A-431, 2020 nM; in test [5], 3.91 µM.

For `CC1(C)O[C@H]2[C@@H]([C@H]3COC(C)(C)O3)O[P@](=O)(c3ccccc3)[C@@H](OC(=O)c3ccccc3)[C@H]2O1`, the IC50 in test [1] was above 100 µM; in the test with SNB-75 it was 9.54 µM; with MDA-MB-231, 1.16 µM; in test [2], 13.5 µM; in test [3], above 100 µM; with DU-145 it was above 100 µM. For the same compound, the IC50 was determined as 8.51 µM in the test on C6; 1930 nM in test [4]; 0.66 µM with MDA-MB-435; 4350 nM with A-431; 3.22 µM in test [5].

Turning to `CC(=O)N[C@@H]1[C@H]2OC(C)(C)O[C@H]2[C@@H]([C@H]2COC(C)(C)O2)O[P@@]1(=O)c1ccccc1`, the IC50 was 21.9 µM in test [1]; 0.65 µM in the test with SNB-75; 23.2 µM in the test with MDA-MB-231; 14.9 µM in [2]; 36 µM in test [3]; 31.2 µM in the test on DU-145. Also, the concentration for half-maximal inhibition (IC50) in the test on C6 was found to be 0.65 µM; in test [4] it was 500 nM; with MDA-MB-435, 9.61 µM; in the test on A-431 it was 130 nM; in test [5], 0.54 µM.

Consider `Cc1ccc(N[C@@H]2[C@H]3OC(C)(C)O[C@H]3[C@@H]([C@H]3COC(C)(C)O3)O[P@@]2(=O)c2ccccc2)cc1`, for which the half-inhibitory concentration (IC50) in test [1] was 23.6 µM; with SNB-75 it was 5.37 µM; in the test on MDA-MB-231 it was 3.72 µM; in [2], 2.02 µM; in [3], above 100 µM; in the test on DU-145, above 100 µM. In addition, the concentration for half-maximal inhibition (IC50) turned out to be 5.5 µM in the test with C6; 2800 nM in test [4]; 2.65 µM in the test with MDA-MB-435; 4670 nM in the test on A-431; 5.55 µM in test [5].

Take `CC1(C)O[C@H]2[C@@H]([C@H]3COC(C)(C)O3)O[P@](=O)(c3ccccc3)[C@@H](O)[C@H]2O1`: the half-inhibitory concentration (IC50) was above 100 µM in test [1]; 14.3 µM in the test on SNB-75; 9.37 µM with MDA-MB-231; 9.95 µM in test [2]; above 100 µM in test [3]; above 100 µM in the test with DU-145. The IC50 with C6 came to 0.5 µM; in test [4], 3160 nM; in the test with MDA-MB-435, 16.6 µM; in the test with A-431 it was 1110 nM; in [5] it was 38.4 µM.

For `CC(=O)O[C@H]1[C@H]2OC(C)(C)O[C@H]2[C@@H]([C@H]2COC(C)(C)O2)O[P@]1(=O)c1ccccc1`, the IC50 was above 100 µM in test [1]; 1.37 µM in the test on SNB-75; above 100 µM with MDA-MB-231; above 100 µM in test [2]; above 100 µM in [3]; above 100 µM in the test with DU-145. Further, the IC50 was 10.2 µM in the test with C6; 3620 nM in [4]; above 100 µM in the test with MDA-MB-435; above 100000 nM with A-431; 8.76 µM in test [5].

Consider `CC1(C)O[C@H]2[C@@H]([C@H]3COC(C)(C)O3)O[P@](=O)(c3ccccc3)[C@@H](Oc3ccc([N+](=O)[O-])c([N+](=O)[O-])c3)[C@H]2O1`, for which the half-maximal inhibitory concentration (IC50) is 23.8 µM in [1]; 6.99 µM in the test on SNB-75; 6.35 µM in the test on MDA-MB-231; 2.59 µM in test [2]; above 100 µM in test [3]; above 100 µM in the test on DU-145. Also, the IC50 was 9.44 µM in the test with C6; 1930 nM in test [4]; 2.66 µM in the test with MDA-MB-435; 840 nM with A-431; 2.87 µM in test [5].

Turning to `CC1(C)O[C@H]2[C@@H]([C@H]3COC(C)(C)O3)O[P@](=O)(c3ccccc3)[C@@H](Oc3ccc(N)cc3)[C@H]2O1`, the half-maximal inhibitory concentration (IC50) in test [1] was 23.6 µM; with SNB-75, 6.23 µM; with MDA-MB-231, 4.82 µM; in test [2], 4.69 µM; in test [3], above 100 µM; with DU-145 it was above 100 µM. Besides, the half-maximal inhibitory concentration (IC50) was 9.35 µM with C6; 1770 nM in test [4]; 3.36 µM in the test with MDA-MB-435; above 100000 nM in the test on A-431; 2.98 µM in test [5].

On to `CCCC[P@@]1(=O)O[C@H]([C@H]2COC(C)(C)O2)[C@@H]2OC(C)(C)O[C@@H]2[C@@H]1O`, for which the IC50 is above 100 µM in test [1]; 6.21 µM in the test on SNB-75; above 100 µM in the test with MDA-MB-231; above 100 µM in test [2]; above 100 µM in test [3]; above 100 µM in the test with DU-145. For the same compound, the IC50 with C6 was 8.62 µM; in test [4], 2880 nM; with MDA-MB-435 it was above 100 µM; with A-431, 550 nM; in test [5], 6.12 µM.

Regarding `CC1(C)O[C@@H]2[C@H](O1)[C@@H](Nc1ccccc1)[P@](=O)(c1ccccc1)O[C@@H]2[C@H]1COC(C)(C)O1`, the half-inhibitory concentration (IC50) in [1] was 24.2 µM; with SNB-75 it was 9.99 µM; with MDA-MB-231, 3.83 µM; in test [2], 1.96 µM; in [3], above 100 µM; with DU-145, above 100 µM. Moreover, the IC50 came to 10.3 µM with C6; 1820 nM in test [4]; 2.48 µM with MDA-MB-435; 1260 nM in the test on A-431; 2.68 µM in [5].

Turning to `Cc1ccc(S(=O)(=O)O[C@H]2[C@H]3OC(C)(C)O[C@H]3[C@@H]([C@H]3COC(C)(C)O3)O[P@]2(=O)c2ccccc2)cc1`, the IC50 was above 100 µM in [1]; 9.42 µM with SNB-75; 2.66 µM with MDA-MB-231; 1.64 µM in test [2]; above 100 µM in test [3]; above 100 µM with DU-145. Moreover, the IC50 in the test on C6 is 6.99 µM; in test [4] it was 2800 nM; in the test with MDA-MB-435, 4.02 µM; with A-431 it was 4440 nM; in test [5], 5.41 µM.

With `CC1(C)O[C@@H]2[C@H](O1)[C@@H](N)[P@](=O)(c1ccccc1)O[C@@H]2[C@H]1COC(C)(C)O1`, the IC50 in test [1] was 16.3 µM; in the test with SNB-75, 2.96 µM; in the test with MDA-MB-231, 4.15 µM; in [2], 1.02 µM; in [3], above 100 µM; with DU-145, above 100 µM. Also, the IC50 is 24.4 µM in the test on C6; 1290 nM in test [4]; 1.16 µM in the test with MDA-MB-435; above 100000 nM with A-431; 1.37 µM in test [5].
